Among the data in ChEMBL document CHEMBL1127362, “Synthesis and pharmacological evaluation of isoindolo[1,2-b]quinazolinone and isoindolo[2,1-a]benzimidazole derivatives related to the antitumor agent batracylin” (J Med Chem, 1994) are IC50, Net grain counts and Relative activity values, retold here.

The test system of assay [1] is CCRF-CEM. As to the kind of experiment: Tested for the inhibitory activity against CCRF CEM T- cell leukemia cells. The assay is classed as functional, cell-based. The settings on record: Homo sapiens. The essentials: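 MTT microtiter tetrazolium assay; CCRF CEM cells seeded at 30 000 cells/well and allowed to attach. Each dose tested in four replicate plates, each with eight DMSO-only control wells.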

For assay [2], the species on record is Rattus norvegicus. As to the kind of experiment: Nuclear count minus the highest cytoplasmic count determined in rat hepatocytes for each cell. The assay is classed as functional, Hepatocyte. The essentials: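 Hepatocytes isolated from F-344 rats (220–300 g), ~5 × 10⁶ cells seeded on coverslips; after 2 h washed, refed with serum-free Williams medium E and exposed together to 10 μCi/mL tritiated thymidine (50–90 Ci/mmol) plus compound in DMSO. Autoradiography after 18–20 h; 20 cells counted per slide, triplicate per concentration, mean ± SD of two experiments. Positive requires net grains >0 with dose response.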

The test system of assay [3] is DNA topoisomerase II (Bos taurus). As to the kind of experiment: Relative potency to cause 90% of topoisomerase II-mediated cleavage of liner 8.4-kb YEPG DNA.

Usually IC50 stands for the point on the concentration scale where inhibition reaches its midpoint.

Take `O=C1c2ccccc2-c2nc3ccncc3n21`: the IC50 in assay [1] was above 200 µM. Also, the Net grain counts in assay [2] is recorded as -10.5. Moreover, the Relative activity in assay [3] stood at 0.

Turning to `Nc1ccc2c(c1)CN1C(=O)c3ccccc3C1=N2` [DANIQUIDONE], in assay [1], it took 14 µM to reach half-maximal inhibition (IC50). Also, in assay [2], the Net grain counts is listed as 93.1.

Compound `O=C1c2ccccc2C2=Nc3ccccc3CN12` showed a half-maximal inhibitory concentration (IC50) in assay [1] of 60 µM. Further, the Net grain counts in assay [2] is listed as -4.5. This compound yielded a Relative activity in assay [3] of 1.

In assay [1], `O=C1c2ccccc2-c2nc3ccccc3n21` yielded an IC50 of 68 µM. In assay [2], this compound displayed a Net grain counts of -7.4. The compound also yielded a Relative activity in assay [3] of 0.

`COc1cc([C@@H]2c3cc4c(cc3[C@@H](O[C@@H]3O[C@@H]5CO[C@@H](C)O[C@H]5[C@H](O)[C@H]3O)[C@H]3COC(=O)[C@H]23)OCO4)cc(OC)c1O` [ETOPOSIDE] registered an IC50 in assay [1] of 0.002 µM. This compound came in with a Net grain counts in assay [2] of -7.5.

In assay [1], `Cc1cccc(N2C(=O)c3ccccc3C2=O)c1[N+](=O)[O-]` registered an IC50 above 200 µM. For the same compound, the Net grain counts in assay [2] is on record as -4.1. Also, the Relative activity in assay [3] was 0.

Take `O=C1c2ccccc2-c2nc3ccc(O)cc3n21`: the IC50 in assay [1] was above 200 µM. For the same compound, the Relative activity in assay [3] was 0.

`O=C1c2ccccc2C2=Nc3ccc([N+](=O)[O-])cc3CN12` gave an IC50 in assay [1] above 150 µM. Further, the Net grain counts in assay [2] is on record as 10.5. Moreover, the Relative activity in assay [3] was 0.

`O=C1c2ccccc2C2=Nc3ccncc3CN12` came in with an IC50 in assay [1] of 102 µM. The compound also yielded a Net grain counts in assay [2] of -5.2. In assay [3], this compound showed a Relative activity of 0.1.

`Nc1ccc2nc3n(c2c1)C(=O)c1ccccc1-3` showed an IC50 in assay [1] above 200 µM. The compound also gave a Net grain counts in assay [2] of -4.4. Moreover, in assay [3], the Relative activity is 0.

`COc1ccc(N)c(N2C(=O)c3ccccc3C2=O)c1`: the IC50 in assay [1] was above 200 µM. In assay [2], this compound came in with a Net grain counts of -8.9. The compound further came in with a Relative activity in assay [3] of 0.

Compound `Cc1cccc2nc3n(c12)C(=O)c1ccccc1-3` gave an IC50 in assay [1] above 200 µM. In addition, the Net grain counts in assay [2] is listed as -3.7. The same compound returned a Relative activity in assay [3] of 0.

Turning to `Cc1cccc2c1nc1n2C(=O)c2ccccc2-1`, the IC50 in assay [1] was above 200 µM. The same compound displayed a Net grain counts in assay [2] of -3.5. In assay [3], this compound returned a Relative activity of 0.

`Cc1cccc(N)c1N1C(=O)c2ccccc2C1=O` displayed an IC50 in assay [1] of 71 µM. In assay [2], this compound gave a Net grain counts of -8.7. The Relative activity in assay [3] worked out at 0.

Regarding `COc1ccc2nc3n(c2c1)C(=O)c1ccccc1-3`, in assay [1], the IC50 is above 200 µM. The same compound registered a Net grain counts in assay [2] of -3.6. The compound further yielded a Relative activity in assay [3] of 0.
